Measured values published in ChEMBL document CHEMBL1649119, “Daptomycin pharmacokinetics in adult oncology patients with neutropenic fever” (Antimicrob Agents Chemother, 2009).

What was measured:
[1] = Clearance in healthy human subjects at 10 mg/kg, iv administered as 30 mins infusion every 24 hrs measured on day 4; type: ADME, organism-based; design: dose 10 mg/kg, route intravenous; conditions: in vivo
[2] = Apparent volume of distribution during terminal phase in healthy human subjects at 8 mg/kg, iv administered as 30 mins infusion every 24 hrs measured on day 1; type: ADME, organism-based; design: dose 8 mg/kg, route intravenous; conditions: in vivo
[3] = Clearance in healthy human at 8 mg/kg, iv administered as 30 mins infusion every 24 hrs measured on day 7; type: ADME, organism-based; design: dose 8 mg/kg, route intravenous; conditions: in vivo
[4] = Clearance in healthy human subjects at 12 mg/kg, iv administered as 30 mins infusion every 24 hrs measured on day 14; type: ADME, organism-based; design: dose 12 mg/kg, route intravenous; conditions: in vivo
[5] = Apparent volume of distribution during terminal phase in healthy human at 4 mg/kg, iv administered as 30 mins infusion every 24 hrs measured on day 7; type: ADME, organism-based; design: dose 4 mg/kg, route intravenous; conditions: in vivo
[6] = Apparent volume of distribution during terminal phase in healthy human subjects at 12 mg/kg, iv administered as 30 mins infusion every 24 hrs measured on day 1; type: ADME, organism-based; design: dose 12 mg/kg, route intravenous; conditions: in vivo
[7] = Cmax in young healthy human at 4 mg/kg, iv administered as single dose 30 mins infusion; type: ADME, organism-based; design: dose 4 mg/kg, route intravenous; conditions: in vivo
[8] = Drug excretion in adult human subjects urine assessed as unchanged drug at 6 mg/kg, iv administered as single dose 30 mins infusion; type: ADME, organism-based; design: dose 6 mg/kg, route intravenous; conditions: read-out: Drug uptake
[9] = Plasma protein binding in human after 2 hrs; type: ADME, cell-free; conditions: read-out: PPB (converted)
Method in brief: (§1)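 Neutropenic-fever oncology patients received 6 mg/kg IV daptomycin; serum was drawn 0.5, 2 and 8 h after the end of infusion. Free drug was obtained by ultrafiltration (30,000-MW cutoff) and quantified by HPLC against a saline-matrix curve of 0.25–100 μg/ml, with total plasma drug also measured. Percent bound was (total − free)/total × 100; results are given as mean ± SD.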

[10] = Clearance in healthy human at 6 mg/kg, iv administered as 30 mins infusion every 24 hrs measured on day 1; type: ADME, organism-based; design: dose 6 mg/kg, route intravenous; conditions: in vivo
[11] = AUC (0 to infinity) in healthy human subjects at 6 mg/kg, iv administered as 30 mins infusion every 24 hrs measured on day 4; type: ADME, organism-based; design: time infinity, dose 6 mg/kg, route intravenous; conditions: plasma
[12] = Drug excretion in moderately obese adult human urine assessed as unchanged drug at 4 mg/kg, iv administered as single dose 30 mins infusion; type: ADME, organism-based; design: dose 4 mg/kg, route intravenous; conditions: read-out: Drug uptake
[13] = AUC (0 to infinity) in healthy human at 4 mg/kg, iv administered as 30 mins infusion every 24 hrs measured on day 1; type: ADME, organism-based; design: time infinity, dose 4 mg/kg, route intravenous; conditions: plasma
[14] = Clearance in healthy human at 8 mg/kg, iv administered as 30 mins infusion every 24 hrs measured on day 14; type: ADME, organism-based; design: dose 8 mg/kg, route intravenous; conditions: in vivo
[15] = Renal clearance in nonobese adult human at 4 mg/kg, iv administered as single dose 30 mins infusion; type: ADME, organism-based, Kidney; design: dose 4 mg/kg, route intravenous; conditions: in vivo, read-out: CL_renal (converted)
[16] = Plasma protein binding in human after 0.5 hrs; type: ADME, cell-free; conditions: read-out: PPB (converted); method in brief: as §1
[17] = Apparent volume of distribution during terminal phase in healthy human subjects at 10 mg/kg, iv administered as 30 mins infusion every 24 hrs measured on day 4; type: ADME, organism-based; design: dose 10 mg/kg, route intravenous; conditions: in vivo
[18] = Clearance in nonobese adult human at 4 mg/kg, iv administered as single dose 30 mins infusion; type: ADME, organism-based; design: dose 4 mg/kg, route intravenous; conditions: in vivo
Homo sapiens [19] = experiment: Clearance in healthy human at 4 mg/kg, iv administered as single dose 30 mins infusion; type: ADME, organism-based; design: dose 4 mg/kg, route intravenous; conditions: in vivo, 0.5 h
[20] = AUC (0 to infinity) in healthy human at 8 mg/kg, iv administered as 30 mins infusion every 24 hrs measured on day 7; type: ADME, organism-based; design: dose 8 mg/kg, route intravenous, time infinity; conditions: plasma
[21] = Volume of distribution at steady state in nonobese human at 4 mg/kg, iv administered as single dose 30 mins infusion; type: ADME, organism-based; design: dose 4 mg/kg, route intravenous; conditions: in vivo, read-out: Vdss
[22] = Volume of distribution at steady state in old healthy human at 4 mg/kg, iv administered as single dose 30 mins infusion; type: ADME, organism-based; design: dose 4 mg/kg, route intravenous; conditions: in vivo, read-out: Vdss
[23] = Half life in healthy human subjects at 10 mg/kg, iv administered as 30 mins infusion every 24 hrs measured on day 14; type: ADME, organism-based; design: dose 10 mg/kg, route intravenous; conditions: in vivo
[24] = Cmax in healthy human at 4 mg/kg, iv administered as 30 mins infusion every 24 hrs measured on day 1; type: ADME, organism-based; design: dose 4 mg/kg, route intravenous; conditions: in vivo
Homo sapiens [25] = experiment: Apparent volume of distribution during terminal phase in healthy human subjects at 6 mg/kg, iv administered as 30 mins infusion every 24 hrs measured on day 1; type: ADME, organism-based; design: dose 6 mg/kg, route intravenous; conditions: in vivo
[26] = Half life in healthy human subjects at 12 mg/kg, iv administered as 30 mins infusion every 24 hrs measured on day 4; type: ADME, organism-based; design: dose 12 mg/kg, route intravenous; conditions: in vivo
[27] = AUC (0 to infinity) in healthy human subjects at 12 mg/kg, iv administered as 30 mins infusion every 24 hrs measured on day 4; type: ADME, organism-based; design: time infinity, dose 12 mg/kg, route intravenous; conditions: plasma
[28] = Volume of distribution at steady state in adult human subjects at 6 mg/kg, iv administered as single dose 30 mins infusion; type: ADME, organism-based; design: dose 6 mg/kg, route intravenous; conditions: in vivo, read-out: Vdss
[29] = Renal clearance in old healthy human at 4 mg/kg, iv administered as single dose 30 mins infusion; type: ADME, organism-based, Kidney; design: dose 4 mg/kg, route intravenous; conditions: in vivo, read-out: CL_renal (converted)
[30] = Renal clearance in adult human subjects at 6 mg/kg, iv administered as single dose 30 mins infusion; type: ADME, organism-based, Kidney; design: dose 6 mg/kg, route intravenous; conditions: in vivo, read-out: CL_renal (converted)
[31] = Clearance in morbidly obese human at 4 mg/kg, iv administered as single dose 30 mins infusion; type: ADME, organism-based; design: dose 4 mg/kg, route intravenous; conditions: in vivo
[32] = Drug excretion in young healthy human urine assessed as unchanged drug at 4 mg/kg, iv administered as single dose 30 mins infusion; type: ADME, organism-based; design: dose 4 mg/kg, route intravenous; conditions: read-out: Drug uptake
[33] = Clearance in old healthy human at 4 mg/kg, iv administered as single dose 30 mins infusion; type: ADME, organism-based; design: dose 4 mg/kg, route intravenous; conditions: in vivo
[34] = Renal clearance in morbidly obese adult human at 4 mg/kg, iv administered as single dose 30 mins infusion; type: ADME, organism-based, Kidney; design: dose 4 mg/kg, route intravenous; conditions: in vivo, read-out: CL_renal (converted)
[35] = Unbound fraction in healthy human plasma at 6 mg/kg, iv administered as 30 mins infusion every 24 hrs measured on day 1; type: ADME, organism-based; design: dose 6 mg/kg, route intravenous
[36] = AUC (0 to infinity) in healthy human at 8 mg/kg, iv administered as 30 mins infusion every 24 hrs measured on day 1; type: ADME, organism-based; design: time infinity, dose 8 mg/kg, route intravenous; conditions: plasma
[37] = Unbound fraction in healthy human plasma at 8 mg/kg, iv administered as 30 mins infusion every 24 hrs measured on day 7; type: ADME, organism-based; design: dose 8 mg/kg, route intravenous
[38] = Drug excretion in morbidly obese adult human urine assessed as unchanged drug at 4 mg/kg, iv administered as single dose 30 mins infusion; type: ADME, organism-based; design: dose 4 mg/kg, route intravenous; conditions: read-out: Drug uptake
[39] = Cmax in nonobese adult human at 4 mg/kg, iv administered as single dose 30 mins infusion; type: ADME, organism-based; design: dose 4 mg/kg, route intravenous; conditions: in vivo
[40] = Renal clearance in moderately obese adult human at 4 mg/kg, iv administered as single dose 30 mins infusion; type: ADME, organism-based, Kidney; design: dose 4 mg/kg, route intravenous; conditions: in vivo, read-out: CL_renal (converted)
[41] = Plasma concentration in moderately obese adult human at 4 mg/kg, iv administered as single dose 30 mins infusion measured after 24 hrs; type: ADME, organism-based; design: dose 4 mg/kg, route intravenous
[42] = Mean residence time in adult human with hepatic impairment at 6 mg/kg, iv administered as single dose 30 mins infusion; type: ADME, organism-based; design: dose 6 mg/kg, route intravenous; conditions: in vivo
[43] = Half life in healthy human subjects at 12 mg/kg, iv administered as 30 mins infusion every 24 hrs measured on day 1; type: ADME, organism-based; design: dose 12 mg/kg, route intravenous; conditions: in vivo
Homo sapiens [44] = experiment: Unbound clearance in healthy human at 8 mg/kg, iv administered as 30 mins infusion every 24 hrs measured on day 1; type: ADME, organism-based; design: dose 8 mg/kg, route intravenous; conditions: in vivo
[45] = Cmax in moderately obese adult human at 4 mg/kg, iv administered as single dose 30 mins infusion; type: ADME, organism-based; design: dose 4 mg/kg, route intravenous; conditions: in vivo
[46] = AUC (0 to infinity) in healthy human at 4 mg/kg, iv administered as 30 mins infusion every 24 hrs measured on day 7; type: ADME, organism-based; design: time infinity, dose 4 mg/kg, route intravenous; conditions: plasma

## CCCCCCCCCC(=O)N[C@@H](Cc1c[nH]c2ccccc12)C(=O)N[C@H](CC(N)=O)C(=O)N[C@@H](CC(=O)O)C(=O)N[C@@H]1C(=O)NCC(=O)N[C@@H](CCCN)C(=O)N[C@@H](CC(=O)O)C(=O)N[C@H](C)C(=O)N[C@@H](CC(=O)O)C(=O)NCC(=O)N[C@H](CO)C(=O)N[C@@H]([C@H](C)CC(=O)O)C(=O)N[C@@H](CC(=O)c2ccccc2N)C(=O)O[C@@H]1C
[1]
  clearance: 0.147 mL/min/kg
[2]
  Vd: 0.103 L/kg
[3]
  clearance: 0.118 mL/min/kg
[4]
  clearance: 0.15 mL/min/kg
[5]
  Vd: 0.096 L/kg
[6]
  Vd: 0.111 L/kg
[7]
  Cmax: 42300 ng/mL
[8]
  dose excreted at 0.5 h: 39.8%
[9]
  fraction unbound at 2 h: 0.063
[10]
  clearance: 0.143 mL/min/kg
[11]
  AUC(0-inf): 632 µg·h/mL
[12]
  dose excreted at 0.5 h: 51.8%
[13]
  AUC(0-inf): 425 µg·h/mL
[14]
  clearance: 0.123 mL/min/kg
[15]
  CL renal at 0.5 h: 0.139 mL/min/kg
[16]
  fraction unbound at 0.5 h: 0.058
[17]
  Vd: 0.0983 L/kg
[18]
  clearance: 0.245 mL/min/kg
Homo sapiens [19]
  CL: 9.84 mL/min
[20]
  AUC(0-inf): 1130 µg·h/mL
[21]
  Vd: 0.11 L/kg
[22]
  Vd: 0.15 L/kg
[23]
  half-life: 7.9 h
[24]
  Cmax: 54600 ng/mL
Homo sapiens [25]
  Vd: 0.1059 L/kg
[26]
  half-life: 7.7 h
[27]
  AUC(0-inf): 1280 µg·h/mL
[28]
  Vd: 0.08 L/kg
[29]
  CL renal at 0.5 h: 0.0712 mL/min/kg
[30]
  CL renal at 0.5 h: 0.0453 mL/min/kg
[31]
  clearance: 0.118 mL/min/kg
[32]
  dose excreted at 0.5 h: 42.3%
[33]
  clearance: 0.164 mL/min/kg
[34]
  CL renal at 0.5 h: 0.134 mL/min/kg
[35]
  fraction unbound at 1 day: 0.07
[36]
  AUC(0-inf): 1130 µg·h/mL
[37]
  fraction unbound at 7 day: 0.09
[38]
  dose excreted at 0.5 h: 42.7%
[39]
  Cmax: 46300 ng/mL
[40]
  CL renal at 0.5 h: 0.156 mL/min/kg
[41]
  concentration at 24 h: 3440 ng/mL
[42]
  MRT: 12 h
[43]
  half-life: 7.8 h
Homo sapiens [44]
  CL: 0.833 mL/min/kg
[45]
  Cmax: 57800 ng/mL
[46]
  AUC(0-inf): 494 µg·h/mL
